Experimental data as given in ChEMBL document CHEMBL1275461, “Early bactericidal activity and pharmacokinetics of the diarylquinoline TMC207 in treatment of pulmonary tuberculosis” (Antimicrob Agents Chemother, 2008).
Converted amounts (≈) assume the structure as drawn.

Columns and labels:
Homo sapiens [1] = test: Steady-state plasma concentration in pulmonary tuberculosis patient at 100 […], po once daily for 7 days by liquid chromatography-MS/MS analysis; type: ADME, organism-based; set-up: dose 100 mg/kg, route oral; conditions: in vivo, 168 h
Method in brief: (§1)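 Treatment-naïve smear-positive pulmonary TB patients, hospitalized; 7-day oral once-daily monotherapy, directly observed, within 30 min after breakfast. Heparinized plasma taken predose and 1, 2, 3, 4, 5, 6, 8, 12 and 24 h postdose on day 7, plus predose on days 5 and 6. Parent drug and N-monodesmethyl metabolite measured by validated LC-MS/MS. Noncompartmental parameters; AUC0-24 by linear trapezoidal rule.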

[2] = system: Mycobacterium tuberculosis; test: Bactericidal activity against Mycobacterium tuberculosis in pulmonary tuberculosis patient assessed as reduction in sputum bacterial count at 100 […], po once daily measured after 7 days; type: functional
Method in brief: (§2)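 Hospitalized treatment-naïve smear-positive patients took oral doses once daily, observed, after breakfast. Sputum was pooled over 16 h overnight at baseline, after each of the 7 dosing days, and on the night after the first standard-therapy dose. Sputum was stirred, digested with dithiothreitol for 20 min at room temperature, and diluted 10-fold. Dilutions were plated in quadruplicate on selective 7H11 agar and counted after 3-4 weeks at 37°C at 20-200 colonies. The read-out was change in log10 CFU/ml from baseline, with a count of 0 set to log 0.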

[3] = Drug uptake in pulmonary tuberculosis patient at 400 mg/kg, po once daily for 7 days by liquid chromatography-MS/MS analysis; type: ADME, organism-based; set-up: dose 400 mg/kg, route oral; conditions: human, in vivo, read-out: Drug uptake; method in brief: as §1
[4] = system: Mycobacterium tuberculosis; test: Bactericidal activity against Mycobacterium tuberculosis in pulmonary tuberculosis patient assessed as reduction in sputum bacterial count at 25 […], po once daily measured after 4 days; type: functional; method in brief: as §2
[5] = system: Mycobacterium tuberculosis; test: Bactericidal activity against Mycobacterium tuberculosis in pulmonary tuberculosis patient assessed as reduction in sputum bacterial count at 25 […], po once daily measured after 2 days; type: functional; method in brief: as §2
[6] = system: Mycobacterium tuberculosis; test: Bactericidal activity against Mycobacterium tuberculosis in pulmonary tuberculosis patient assessed as reduction in sputum bacterial count at 25 mg/kg, po once daily measured after 7 days; type: functional; method in brief: as §2
Homo sapiens [7] = test: Cardiotoxicity in pulmonary tuberculosis patient assessed as increase in QT interval at 400 mg/kg, po once daily for 7 days; type: toxicity, organism-based; set-up: dose 400 mg/kg, route oral; conditions: in vivo, 168 h
[8] = system: Mycobacterium tuberculosis; test: Bactericidal activity against Mycobacterium tuberculosis in pulmonary tuberculosis patient assessed as reduction in sputum bacterial count at 400 mg/kg, po once daily measured after 3 days; type: functional; method in brief: as §2
Homo sapiens [9] = test: Toxicity in pulmonary tuberculosis patient assessed as rash at 100 […], po once daily; type: organism-based; set-up: dose 100 mg/kg, route oral; conditions: in vivo
[10] = system: Mycobacterium tuberculosis; test: Bactericidal activity against Mycobacterium tuberculosis in pulmonary tuberculosis patient assessed as reduction in sputum bacterial count at 400 mg/kg, po once daily measured after 2 days; type: functional; method in brief: as §2
[11] = system: Mycobacterium tuberculosis; test: Bactericidal activity against Mycobacterium tuberculosis in pulmonary tuberculosis patient assessed as reduction in sputum bacterial count at 25 mg/kg, po once daily measured after 5 days; type: functional; method in brief: as §2
[12] = system: Mycobacterium tuberculosis; test: Bactericidal activity against Mycobacterium tuberculosis in pulmonary tuberculosis patient assessed as reduction in sputum bacterial count at 400 mg/kg, po once daily measured after 5 days; type: functional; method in brief: as §2
[13] = Cmax in pulmonary tuberculosis patient at 400 mg/kg, po once daily for 7 days by liquid chromatography-MS/MS analysis; type: ADME, organism-based; set-up: dose 400 mg/kg, route oral; conditions: human, in vivo; method in brief: as §1
[14] = system: Mycobacterium tuberculosis; test: Bactericidal activity against Mycobacterium tuberculosis in pulmonary tuberculosis patient assessed as reduction in sputum bacterial count at 100 […], po once daily measured after 3 days; type: functional; method in brief: as §2
[15] = Tmax in pulmonary tuberculosis patient at 25 mg/kg, po once daily for 7 days by liquid chromatography-MS/MS analysis; type: ADME, organism-based; set-up: dose 25 mg/kg, route oral; conditions: human, in vivo; method in brief: as §1
[16] = system: Mycobacterium tuberculosis; test: Bactericidal activity against Mycobacterium tuberculosis in pulmonary tuberculosis patient assessed as reduction in sputum bacterial count at 400 mg/kg, po once daily measured after 4 days; type: functional; method in brief: as §2
[17] = system: Mycobacterium tuberculosis; test: Bactericidal activity against Mycobacterium tuberculosis in pulmonary tuberculosis patient assessed as reduction in sputum bacterial count at 25 […], po once daily measured after 1 day; type: functional; method in brief: as §2
[18] = system: Mycobacterium tuberculosis; test: Antimicrobial activity against drug-sensitive Mycobacterium tuberculosis; type: functional
Homo sapiens [19] = test: Toxicity in pulmonary tuberculosis patient assessed as hemoptysis at 100 […], po once daily; type: organism-based; set-up: dose 100 mg/kg, route oral; conditions: in vivo
[20] = Drug uptake in pulmonary tuberculosis patient at 100 […], po once daily for 7 days by liquid chromatography-MS/MS analysis; type: ADME, organism-based; set-up: dose 100 mg/kg, route oral; conditions: human, in vivo, read-out: Drug uptake; method in brief: as §1
Homo sapiens [21] = test: Toxicity in pulmonary tuberculosis patient assessed as diarrhea at 400 mg/kg, po once daily; type: organism-based; set-up: dose 400 mg/kg, route oral; conditions: in vivo
[22] = system: Mycobacterium tuberculosis; test: Bactericidal activity against Mycobacterium tuberculosis in pulmonary tuberculosis patient assessed as reduction in sputum bacterial count at 25 mg/kg, po once daily measured on day 8 after starting standard TB therapy; type: functional; method in brief: as §2
[23] = AUC (0 to 24 hrs) in pulmonary tuberculosis patient at 25 mg/kg, po once daily for 7 days by liquid chromatography-MS/MS analysis; type: ADME, organism-based; set-up: time < 24 hr, dose 25 mg/kg, route oral; conditions: human, plasma
Method in brief: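 Treatment-naïve, sputum smear-positive patients, hospitalized, took the drug orally once daily under direct observation within 30 min after breakfast. On day 7, heparinized plasma was drawn predose and at 1, 2, 3, 4, 5, 6, 8, 12 and 24 h for parent drug and M2 metabolite. Levels were measured by validated LC-MS/MS, and AUC0-24 was calculated noncompartmentally by the linear trapezoidal rule.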

[24] = system: Mycobacterium tuberculosis; test: Bactericidal activity against Mycobacterium tuberculosis in pulmonary tuberculosis patient assessed as reduction in sputum bacterial count at 100 […], po once daily measured after 1 day; type: functional; method in brief: as §2

COc1nc2ccc(Br)cc2cc1[C@@H](c1ccccc1)[C@@](O)(CCN(C)C)c1cccc2ccccc12 [BEDAQUILINE]
Css (Homo sapiens [1]): 667.7 ng/mL | log10CFU/ml [2]: -0.26 | concentration at 168 h [3]: 1530 ng/mL | log10CFU/ml [4]: -0.22 | log10CFU/ml [5]: 0.02 | log10CFU/ml [6]: -0.04 | Time (Homo sapiens [7]): 18.8 ms | log10CFU/ml [8]: -0.31 | Activity (Homo sapiens [9]): 7% | log10CFU/ml [10]: 0.04 | log10CFU/ml [11]: -0.09 | log10CFU/ml [12]: -0.45 | Cmax [13]: 5500 ng/mL | log10CFU/ml [14]: -0.37 | Tmax [15]: 3.93 h | log10CFU/ml [16]: -0.22 | log10CFU/ml [17]: -0.06 | MIC [18]: 0.03 µg/mL (≈ 0.054 µM) | Activity (Homo sapiens [19]): 6.3% | concentration at 168 h [20]: 391 ng/mL | Activity (Homo sapiens [21]): 7% | log10CFU/ml [22]: -0.46 | AUC at 24 h [23]: 3970 ng·h/mL | log10CFU/ml [24]: -0.11
